The record followed here is ChEMBL document CHEMBL1156948, “Statistical molecular design of a focused salicylidene acylhydrazide library and multivariate QSAR of inhibition of type III secretion in the Gram-negative bacterium Yersinia” (Bioorg Med Chem, 2010).

Active and inactive are the calls of the source. How the calls were made is not given here.

In assay [1] the test system is Yersinia pseudotuberculosis YPIII. As to the kind of experiment: Inhibition of T3S in Yersinia pseudotuberculosis YPIII expressing yopE-luxAB at 3.13 uM after 3 hrs by luciferase reporter gene assay. An outline of the steps:
(§1)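 Strain YPIII pIB102 (yopE-luxAB) grown overnight at room temperature in BHI with 5 mM EGTA and 20 mM MgCl2 (calcium depletion), adjusted to OD600 0.088–0.095. Compound added from DMSO at 1.56–200 µM final (eight concentrations). Shaken 1 h at room temperature, then 2 h at 37 °C. Decanal added and light emission read immediately. Triplicates, repeated at least three times.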
In general terms: Reporter assays use an easily measured gene product as a stand-in for the process of interest.

Assay [2] deals with Yersinia pseudotuberculosis. As to the kind of experiment: Antibacterial activity against Yersinia pseudotuberculosis expressing pIB102 at 50 uM after 23 hrs by broth dilution assay. Type of assay: functional, organism-based. The essentials:
(§2)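 Wild-type pIB102 grown overnight in LB at room temperature, diluted to OD600 = 0.1 in LB with 2.5 mM CaCl2. Compound added from DMSO stock to final 50 and 100 µM. Incubated at 37 °C with absorbance at 595 nm read over 23 h.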
Background: In broth dilution the organism is exposed to a series of concentrations in liquid medium.

Assay [3] deals with Yersinia pseudotuberculosis YPIII. As to the kind of experiment: Inhibition of T3S in Yersinia pseudotuberculosis YPIII expressing yopE-luxAB at 25 uM after 3 hrs by luciferase reporter gene assay. The essentials: as §1
The test system is the same in assay [4]. As to the kind of experiment: Inhibition of T3S in Yersinia pseudotuberculosis YPIII expressing yopE-luxAB at 12.5 uM after 3 hrs by luciferase reporter gene assay. An outline of the steps: as §1
Assay [5] concerns Escherichia coli. As to the kind of experiment: Antibacterial activity against Escherichia coli DH5[alpha] at 100 uM after 23 hrs by broth dilution assay. Type of assay: functional, organism-based. The essentials:
(§3)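 Overnight LB culture of E. coli DH5α grown at 37 °C, diluted to OD600 0.1 in LB with 2.5 mM CaCl2; compound added from DMSO stock to final 50 or 100 µM. Incubated at 37 °C with absorbance at 595 nm followed over 23 h.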

The test system of assay [6] is Yersinia pseudotuberculosis YPIII. As to the kind of experiment: Inhibition of T3S in Yersinia pseudotuberculosis YPIII expressing yopE-luxAB at 100 uM after 3 hrs by luciferase reporter gene assay. An outline of the steps:
as §1

Assay [7] shares this test system. As to the kind of experiment: Inhibition of T3S in Yersinia pseudotuberculosis YPIII expressing yopE-luxAB at 200 uM after 3 hrs by luciferase reporter gene assay. The essentials: as §1
Assay [8] has as its system Escherichia coli. As to the kind of experiment: Antibacterial activity against Escherichia coli DH5[alpha] at 50 uM after 23 hrs by broth dilution assay. Type of assay: functional, organism-based. The essentials:
as §3

Assay [9] has as its system Yersinia pseudotuberculosis. As to the kind of experiment: Antibacterial activity against Yersinia pseudotuberculosis expressing pIB102 at 100 uM after 23 hrs by broth dilution assay. Type of assay: functional, organism-based. An outline of the steps:
as §2

The test system of assay [10] is Yersinia pseudotuberculosis YPIII. As to the kind of experiment: Inhibition of T3S in Yersinia pseudotuberculosis YPIII expressing yopE-luxAB at 6.25 uM after 3 hrs by luciferase reporter gene assay. The essentials: as §1
For assay [11] the test system is unchanged. As to the kind of experiment: Inhibition of T3S in Yersinia pseudotuberculosis YPIII expressing yopE-luxAB at 50 uM after 3 hrs by luciferase reporter gene assay. The essentials: as §1
Assay [12] shares this test system. As to the kind of experiment: Inhibition of T3S in Yersinia pseudotuberculosis YPIII expressing yopE-luxAB at 1.56 uM after 3 hrs by luciferase reporter gene assay. An outline of the steps:
as §1

One may read the inhibition as the change of the read-out against control, counted positive when it falls. For the compound `COc1ccc(C(=O)N/N=C/c2cc(I)cc(I)c2O)cc1OC`, the inhibition is 4% in [1]; 30% in assay [3]; 23% in assay [4]; 33% in assay [6]; 40% in [7]; 19% in assay [10]. In addition, the inhibition in [11] is 24%. The result in [2], in assay [5], in assay [8] and in [9] was inactive.
For the compound `CCN(CC)c1ccc(/C=N/NC(=O)COc2ccc(F)cc2)c(O)c1`, the inhibition in assay [1] worked out at 11%; in [3], 35%; in assay [4] it was 23%; in assay [6], 58%; in assay [7], 50%; in assay [10], 17%. In [11], the inhibition is 54%. For the same compound, the result in assay [2], in assay [5], in assay [8] and in [9] was inactive.
As to `COc1cccc(/C=N/NC(=O)c2cc(OC)c(OC)c(OC)c2)c1O`, the inhibition in assay [1] turned out to be 14%; in assay [3], 20%; in assay [4], 15%; in assay [6] it was 65%; in assay [7] it was 68%; in assay [10], 17%. Besides, the inhibition in [11] is 43%. Besides, the outcome in assay [2], in assay [5], in [8] and in assay [9] was inactive.
For `COc1ccc(/C=N/NC(=O)C(N)=O)c(O)c1`, the inhibition in assay [1] is -6%; in assay [3], 13%; in [4], 8%; in assay [6], 94%; in assay [7] it was 97%; in [10], 4%. For the same compound, the inhibition in assay [11] came to 73%. Besides, the outcome in [2], in assay [5], in assay [8] and in assay [9] was inactive.
As for `COc1ccc(Br)c(C(=O)N/N=C/c2ccc(Cl)cc2O)c1`, the inhibition in assay [1] turned out to be 14%; in assay [3], 31%; in assay [4], 25%; in [6], 49%; in [7], 58%; in assay [10], 10%. Also, the inhibition in [11] was found to be 36%. For the same compound, the result in assay [2], in assay [5], in [8] and in assay [9] was inactive.
`O=C(CC12CC3CC(CC(C3)C1)C2)N/N=C/c1cc([N+](=O)[O-])cc([N+](=O)[O-])c1O`: the inhibition is -5% in assay [1]; 6% in [3]; 10% in assay [4]; 20% in [6]; 13% in assay [7]; 1% in assay [10]. Further, the inhibition in assay [11] is 18%. The outcome in assay [2], in assay [5], in [8] and in assay [9] was inactive.
Take `Cc1nnsc1C(=O)N/N=C/c1cc(F)cc(Cl)c1O`: the result in assay [5] and in [8] was inactive.
For the compound `COc1cccc(C(=O)N/N=C/c2cc(C(C)(C)C)cc(C(C)(C)C)c2O)c1`, the inhibition in assay [1] worked out at 4%; in assay [3], 14%; in [4], 13%; in assay [6] it was 21%; in [7] it was 11%; in assay [10] it was 7%. Further, in assay [11], the inhibition came out at 23%. Also, the result in [2], in assay [5], in assay [8] and in [9] was inactive.
Regarding `O=C(N/N=C/c1cc([N+](=O)[O-])cc([N+](=O)[O-])c1O)c1ccc(Br)cc1`, the inhibition in assay [1] was -6%; in assay [3], 19%; in [4], 12%; in [6], 22%; in assay [7], 18%; in [10], 9%. For the same compound, the inhibition in assay [11] was 22%. Further, the result in assay [2], in [5], in assay [8] and in [9] was inactive.
Regarding `COc1cc(/C=N/NC(=O)COc2ccc([N+](=O)[O-])cc2)c(O)c(OC)c1`, the inhibition in [1] is -1%; in assay [3] it was 18%; in assay [4] it was 14%; in assay [6], 14%; in assay [7], -2%; in assay [10] it was 13%. Further, in assay [11], the inhibition came out at 16%. Moreover, the outcome in [2], in [5], in assay [8] and in assay [9] was inactive.
With `CC(C)(C)c1cc(/C=N/NC(=O)COc2ccc([N+](=O)[O-])cc2)c(O)c(C(C)(C)C)c1`, the inhibition in assay [1] is -2%; in assay [3], 12%; in assay [4] it was 14%; in assay [6] it was 18%; in assay [7], 4%; in assay [10], 7%. In addition, in [11], the inhibition is 18%. Moreover, the outcome in [2], in [5], in [8] and in assay [9] was inactive.
As for `COc1ccc(C(=O)N/N=C/c2cc(F)cc(Cl)c2O)cc1OC`, the result in assay [2], in [5], in assay [8] and in [9] was inactive. The inhibition in [3] is 10%; in assay [4] it was 0%; in assay [6], 56%; in [7] it was 64%; in [10], 6%; in [12] it was -10%. The inhibition in assay [11] is 38%.
Regarding `O=C(COc1ccc(F)cc1)N/N=C/c1cc(I)cc(I)c1O`, the inhibition in assay [1] worked out at 0%; in assay [3] it was 21%; in assay [4], 18%; in [6], 36%; in assay [7] it was 44%; in assay [10] it was 15%. Also, in assay [11], the inhibition worked out at 30%. Moreover, the outcome in assay [2], in [5], in assay [8] and in [9] was inactive.
`COc1cc(Br)cc(/C=N/NC(=O)C(N)=O)c1O`: the inhibition in assay [1] was -4%; in assay [3] it was 10%; in assay [4] it was 8%; in assay [6], 47%; in [7], 78%; in assay [10] it was 1%. Also, the inhibition in assay [11] was determined as 9%. Further, the result in [2], in assay [5], in [8] and in [9] was inactive.
Turning to `O=C(CCc1ccc(O)cc1)N/N=C/c1c(O)cc(O)cc1O`, the inhibition in [1] came out at 18%; in assay [3], 25%; in assay [4] it was 23%; in assay [6], 36%; in assay [7] it was 46%; in [10], 20%. Besides, the inhibition in assay [11] turned out to be 29%. Also, the result in assay [2], in assay [5], in assay [8] and in assay [9] was inactive.
Take `COc1cc([N+](=O)[O-])cc(/C=N/NC(=O)c2ccncc2)c1O`: the inhibition in assay [1] worked out at 8%; in assay [3] it was 28%; in [4] it was 21%; in assay [6] it was 42%; in assay [7], 51%; in [10] it was 16%. Further, the inhibition in assay [11] was 35%. The result in assay [2], in assay [5], in assay [8] and in assay [9] was inactive.
